Source: BindingDB's records for doi:10.1016/j.bmcl.2011.11.010 (Ludwig-Maximilians-University Munich, 2011)

Molecular target: T1, Beta-galactoside-binding lectin (Gallus gallus, UniProt P07583)
T1 sequence (P07583 whole entry): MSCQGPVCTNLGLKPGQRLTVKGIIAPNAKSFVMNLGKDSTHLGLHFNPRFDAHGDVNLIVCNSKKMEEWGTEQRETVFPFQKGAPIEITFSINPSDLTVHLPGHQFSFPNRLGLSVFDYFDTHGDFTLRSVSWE
Assay: Inhibition of binding of biotinylated chicken galectin-1B to surface immobilized asialofetuin by solid phase assay
Procedure, shortened: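 Asialofetuin was adsorbed to microtiter wells at a constant coating amount, and its N-glycans served as ligand. Biotinylated lectin at a lectin-specific concentration was added with inhibitor. IC50 (mM) was normalized to lactose, and potency was expressed relative to free lactose. Assays were run in triplicate across up to five independent series.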

OC[C@H]1O[C@@H](O[C@H]2[C@H](O)[C@@H](O)[C@H](O)O[C@@H]2CO)[C@H](O)[C@@H](O)[C@H]1O [Lactose, anhydrous]
IC50: 4 mM
